Data reported in paper PMC2943143 (Biochemical pharmacology, 2010).
“Also recorded” adds a separate entry of the source.

Columns and labels:
[1] = molecular target: del-2 pol λ (245–575) (Homo sapiens, UniProt Q9UGP5); assay: Pol assay, del-2 pol λ mutant; format: biochemical
Method in brief: (§1)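 Test compound was dissolved in DMSO and sonicated 30 s. It was preincubated with enzyme (0.05 unit final) in 50 mM Tris-HCl pH 7.5, 1 mM DTT, 50% glycerol and 0.1 mM EDTA at 0 °C for 10 min. This was added to each enzyme's standard reaction mix with poly(dA)/oligo(dT)18 (A/T = 2/1) template-primer and dTTP substrate, then incubated at 37 °C for 60 min. Activity is given as % of inhibitor-free control.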

[2] = molecular target: T1, calf pol α (Bos taurus, UniProt A0AAA9TD94); assay: Pol assay, calf pol α; format: biochemical; conditions: for Ki: pol α, Dixon plot
T1 sequence (A0AAA9TD94 1-1441): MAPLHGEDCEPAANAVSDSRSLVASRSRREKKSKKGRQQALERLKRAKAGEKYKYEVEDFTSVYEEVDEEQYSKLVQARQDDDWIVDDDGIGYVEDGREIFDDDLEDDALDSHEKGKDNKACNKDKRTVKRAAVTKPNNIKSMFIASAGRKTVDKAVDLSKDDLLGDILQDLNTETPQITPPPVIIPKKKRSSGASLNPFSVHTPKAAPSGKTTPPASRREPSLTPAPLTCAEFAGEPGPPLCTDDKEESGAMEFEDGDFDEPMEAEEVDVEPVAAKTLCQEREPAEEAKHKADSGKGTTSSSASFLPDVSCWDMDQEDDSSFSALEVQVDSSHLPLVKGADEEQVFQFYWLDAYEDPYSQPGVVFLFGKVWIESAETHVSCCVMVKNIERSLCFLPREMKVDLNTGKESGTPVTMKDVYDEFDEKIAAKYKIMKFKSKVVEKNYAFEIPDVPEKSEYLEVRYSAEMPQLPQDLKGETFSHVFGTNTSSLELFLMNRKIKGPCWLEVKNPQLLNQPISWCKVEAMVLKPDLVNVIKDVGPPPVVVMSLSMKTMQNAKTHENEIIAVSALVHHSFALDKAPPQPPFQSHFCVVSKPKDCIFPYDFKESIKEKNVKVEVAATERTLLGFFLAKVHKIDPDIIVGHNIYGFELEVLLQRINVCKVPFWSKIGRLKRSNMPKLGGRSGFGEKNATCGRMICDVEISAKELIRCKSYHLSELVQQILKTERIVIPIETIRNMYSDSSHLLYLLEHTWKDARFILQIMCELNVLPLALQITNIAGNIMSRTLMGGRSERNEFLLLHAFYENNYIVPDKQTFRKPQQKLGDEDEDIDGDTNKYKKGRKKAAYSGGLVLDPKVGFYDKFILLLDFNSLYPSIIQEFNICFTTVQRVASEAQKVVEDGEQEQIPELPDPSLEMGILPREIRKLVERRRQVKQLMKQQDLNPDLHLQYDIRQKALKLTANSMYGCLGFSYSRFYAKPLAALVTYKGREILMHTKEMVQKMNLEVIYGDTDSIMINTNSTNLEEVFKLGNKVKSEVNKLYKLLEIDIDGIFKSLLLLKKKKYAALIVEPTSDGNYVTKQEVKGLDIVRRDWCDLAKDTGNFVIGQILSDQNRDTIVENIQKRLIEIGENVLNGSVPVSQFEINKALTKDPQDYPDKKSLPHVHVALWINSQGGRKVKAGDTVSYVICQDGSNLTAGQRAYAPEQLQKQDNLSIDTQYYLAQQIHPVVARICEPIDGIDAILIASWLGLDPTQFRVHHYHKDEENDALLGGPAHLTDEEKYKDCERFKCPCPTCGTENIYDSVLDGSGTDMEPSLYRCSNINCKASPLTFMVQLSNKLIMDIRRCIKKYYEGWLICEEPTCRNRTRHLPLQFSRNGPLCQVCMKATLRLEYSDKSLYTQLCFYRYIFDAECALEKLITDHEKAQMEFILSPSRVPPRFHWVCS
Method in brief: as §1

[3] = molecular target: Xanthine oxidase; conditions: read-out: IC50, Xanthine oxidase; cited from earlier work
[4] = molecular target: calf thymus TdT (Bos taurus, UniProt P06526); assay: Pol assay, calf TdT; format: biochemical; conditions: 100 and 1,000 nM PGG, Fig. 1C
Method in brief: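 TdT was assayed with oligo(dT)18 (3′-OH) primer and dTTP substrate. Test compound in sonicated DMSO was preincubated with 0.05 unit enzyme in 50 mM Tris-HCl pH 7.5, 1 mM DTT, 50% glycerol and 0.1 mM EDTA at 0 °C for 10 min. Reaction ran at 37 °C for 60 min. Remaining activity is expressed relative to no-inhibitor control.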

[5] = molecular target: human topoisomerase II (Homo sapiens, UniProt P11388); assay: DNA topoisomerase II assay; format: biochemical; conditions: highest tested concentration 1 μM, supplemental Fig. S1B
Method in brief: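 Topoisomerases I and II were purified from human placenta, and DNase I came from bovine pancreas. Each activity was measured in a standard assay following the supplier's specifications.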

[6] = test system: H^+, K^+- ATPase; conditions: cited from earlier work

Chain of calf thymus TdT (P06526 whole entry): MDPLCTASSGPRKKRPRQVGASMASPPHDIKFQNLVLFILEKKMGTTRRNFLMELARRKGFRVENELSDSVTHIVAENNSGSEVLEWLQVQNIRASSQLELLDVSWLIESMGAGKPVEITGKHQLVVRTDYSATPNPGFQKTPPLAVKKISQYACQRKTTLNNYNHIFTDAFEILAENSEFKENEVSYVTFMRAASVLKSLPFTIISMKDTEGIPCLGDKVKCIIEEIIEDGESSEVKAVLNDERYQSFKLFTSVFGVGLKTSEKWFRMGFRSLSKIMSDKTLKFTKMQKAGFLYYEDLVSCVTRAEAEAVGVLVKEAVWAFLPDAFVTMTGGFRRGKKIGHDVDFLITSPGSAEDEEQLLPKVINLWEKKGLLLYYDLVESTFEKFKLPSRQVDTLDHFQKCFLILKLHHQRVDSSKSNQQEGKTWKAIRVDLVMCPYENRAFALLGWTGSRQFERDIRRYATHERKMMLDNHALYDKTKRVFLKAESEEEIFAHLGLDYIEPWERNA
Chain of del-2 pol λ (245–575) (Q9UGP5 245-575): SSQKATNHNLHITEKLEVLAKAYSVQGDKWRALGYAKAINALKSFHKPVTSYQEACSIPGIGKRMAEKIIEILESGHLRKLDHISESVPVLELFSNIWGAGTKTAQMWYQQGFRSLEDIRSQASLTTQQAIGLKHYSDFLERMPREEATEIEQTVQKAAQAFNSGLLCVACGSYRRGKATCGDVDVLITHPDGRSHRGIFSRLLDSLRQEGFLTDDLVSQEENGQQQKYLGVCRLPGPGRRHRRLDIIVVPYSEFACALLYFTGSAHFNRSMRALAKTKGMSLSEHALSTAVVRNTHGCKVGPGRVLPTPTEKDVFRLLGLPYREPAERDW
Chain of human topoisomerase II (P11388 whole entry): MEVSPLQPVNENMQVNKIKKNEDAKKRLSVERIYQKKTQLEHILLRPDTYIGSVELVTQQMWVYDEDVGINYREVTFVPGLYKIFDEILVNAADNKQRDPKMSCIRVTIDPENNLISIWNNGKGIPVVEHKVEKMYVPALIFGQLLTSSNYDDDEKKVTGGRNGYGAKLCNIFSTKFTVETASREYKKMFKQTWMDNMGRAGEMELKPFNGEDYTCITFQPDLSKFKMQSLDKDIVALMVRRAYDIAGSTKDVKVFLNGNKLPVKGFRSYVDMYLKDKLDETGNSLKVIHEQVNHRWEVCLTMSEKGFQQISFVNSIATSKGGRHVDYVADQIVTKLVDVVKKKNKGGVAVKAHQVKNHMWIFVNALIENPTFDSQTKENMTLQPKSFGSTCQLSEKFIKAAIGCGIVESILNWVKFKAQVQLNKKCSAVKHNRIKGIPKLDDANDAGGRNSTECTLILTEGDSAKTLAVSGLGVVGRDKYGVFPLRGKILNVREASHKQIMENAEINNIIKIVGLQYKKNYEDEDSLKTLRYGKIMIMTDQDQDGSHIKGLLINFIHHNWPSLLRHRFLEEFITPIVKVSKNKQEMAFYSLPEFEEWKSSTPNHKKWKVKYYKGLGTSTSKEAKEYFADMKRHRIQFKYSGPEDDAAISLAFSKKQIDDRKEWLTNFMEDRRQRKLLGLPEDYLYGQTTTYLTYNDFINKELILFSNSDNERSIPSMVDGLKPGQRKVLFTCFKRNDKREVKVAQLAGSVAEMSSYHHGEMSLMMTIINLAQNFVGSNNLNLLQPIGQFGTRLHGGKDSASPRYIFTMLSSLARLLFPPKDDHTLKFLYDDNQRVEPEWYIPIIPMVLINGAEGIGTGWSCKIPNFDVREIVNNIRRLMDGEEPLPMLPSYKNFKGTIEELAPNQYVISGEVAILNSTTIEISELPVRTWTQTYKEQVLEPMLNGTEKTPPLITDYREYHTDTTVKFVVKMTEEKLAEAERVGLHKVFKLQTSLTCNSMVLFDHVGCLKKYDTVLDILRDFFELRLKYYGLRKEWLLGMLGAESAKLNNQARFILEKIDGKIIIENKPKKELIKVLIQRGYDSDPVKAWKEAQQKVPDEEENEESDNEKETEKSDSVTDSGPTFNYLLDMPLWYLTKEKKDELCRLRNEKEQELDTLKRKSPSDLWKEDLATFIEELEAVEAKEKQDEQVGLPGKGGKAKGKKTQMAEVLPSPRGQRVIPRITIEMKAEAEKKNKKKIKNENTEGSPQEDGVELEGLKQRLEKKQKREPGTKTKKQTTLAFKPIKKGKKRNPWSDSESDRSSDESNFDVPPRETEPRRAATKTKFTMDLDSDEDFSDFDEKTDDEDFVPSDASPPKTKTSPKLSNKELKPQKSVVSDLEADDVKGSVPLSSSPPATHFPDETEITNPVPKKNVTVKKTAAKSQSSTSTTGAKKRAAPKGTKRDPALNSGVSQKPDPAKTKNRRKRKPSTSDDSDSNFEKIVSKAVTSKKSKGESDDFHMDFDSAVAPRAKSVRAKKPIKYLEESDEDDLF

SMILES: O=C(OC[C@H]1O[C@@H](OC(=O)c2cc(O)c(O)c(O)c2)[C@H](OC(=O)c2cc(O)c(O)c(O)c2)[C@@H](OC(=O)c2cc(O)c(O)c(O)c2)[C@@H]1OC(=O)c1cc(O)c(O)c(O)c1)c1cc(O)c(O)c(O)c1 [PGG, 1,2,3,4,6-penta-O-galloyl-β-D-glucose]
- IC50 [1]: 117 nM
- apparent Vmax of pol α, DNA template-primer, decreased to ([2]; 5 nM PGG): 32.2%
- apparent Vmax of pol α, DNA template-primer, decreased to ([2]; 10 nM PGG): 18.9%
- apparent Vmax of pol α, DNA template-primer, decreased to ([2]; 15 nM PGG): 13.6%
- apparent Vmax of pol α for the dNTP substrate ([2]; 15 nM PGG (29.2 without PGG)): 3.77 pmol/h
- effect on pol α activity ([2]; 100 and 1,000 nM PGG, Fig. 1C): significantly inhibit
- IC50 ([2]; IC50, pol α, poly(dA)/oligo(dT)18 and dTTP, 0.05 unit enzyme): 13 nM
- Ki ([2]; for the DNA template-primer): 2.5 nM
- Ki ([2]; for the dNTP substrate): 2.2 nM
- Mode of Inhibition, pol α, DNA template-primer ([2]; Lineweaver-Burk plots): Non-competitive for DNA template-primer
- Mode of Inhibition, pol α, dNTP ([2]; Lineweaver-Burk plots): Non-competitive for dNTP
- effect of 0.05% NP-40 on the inhibitory effect on pol α ([2]; PGG 10 and 100 nM, supplemental Table S1): not reversed
- effect of poly(rC) or BSA on the inhibitory effect on pol α ([2]; poly(rC) 50 μM, BSA 200 μg/ml): neither poly(rC) nor BSA influenced
- IC50 [3]: 3200 nM
- effect on TdT activity [4]: not affected; also recorded: not sensitive
- effect on human topoisomerase II activity [5]: did not suppress
- Mode of Inhibition, H^+, K^+- ATPase [6]: Non-competitive for K^+
- IC50 ([6]; read-out: IC50, H^+, K^+- ATPase): 166 nM
